# Screening results deposited in PubChem by Sanford-Burnham Center for Chemical Genomics.
# Most compounds without a hit are left out; they make up all but 0.77% or so of the library.
# hIAP act: increases human intestinal alkaline phosphatase activity. purified human IAP, CDP-Star luminescence, 30 min; active compounds read high; 1 = vehicle-only enzyme, 0 = enzyme-free background. activation factor at 10 µM. 330,000 compounds, 0.16% hits. AID 2524;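 active = activation factor of the enzyme at least 2-fold when tested at 20 µM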
# Target sequence (P09923 whole entry, looked up): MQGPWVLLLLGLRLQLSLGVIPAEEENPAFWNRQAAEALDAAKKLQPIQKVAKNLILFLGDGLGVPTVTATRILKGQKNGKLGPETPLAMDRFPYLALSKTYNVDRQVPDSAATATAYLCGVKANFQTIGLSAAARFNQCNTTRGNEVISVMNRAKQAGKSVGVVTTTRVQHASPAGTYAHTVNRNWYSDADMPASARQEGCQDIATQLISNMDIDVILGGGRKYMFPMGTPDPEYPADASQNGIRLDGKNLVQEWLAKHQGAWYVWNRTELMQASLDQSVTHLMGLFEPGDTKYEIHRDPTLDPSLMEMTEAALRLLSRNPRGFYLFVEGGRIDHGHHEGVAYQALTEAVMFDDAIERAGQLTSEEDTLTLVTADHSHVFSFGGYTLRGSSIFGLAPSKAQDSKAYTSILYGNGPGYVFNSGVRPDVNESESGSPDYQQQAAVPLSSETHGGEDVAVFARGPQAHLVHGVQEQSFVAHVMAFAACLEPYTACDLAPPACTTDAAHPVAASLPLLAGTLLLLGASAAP
# mIAP inh: mouse IAP inhibition. purified mouse IAP, CDP-Star luminescence, 30 min. inhibition, % at 10 µM. 330,000 compounds, 0.2% hits;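 active = inhibition of at least 40% at 10 µM in the primary screen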;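 also: plate controls were DMSO with enzyme for no effect and no enzyme wells for full effect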
# mIAP activ: mouse IAP activation; muIAP, CDP-Star luminescence, 30 min; active compounds read high; 1 = vehicle-only enzyme signal, 0 = enzyme-free wells; activation factor at 10 µM; 330,000 compounds, 0.24% hits; AID 2805;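 active = activation factor of at least 2 at 20 µM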
#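 Assay system: mouse IAP enzyme; reagent: chemiluminescent substrate CDP-Star; dosing: test compounds delivered from DMSO solution; schedule: 30 min at room temperature; measured by: luminescence from enzymatic CDP-Star hydrolysis; controls: DMSO-only wells and no-enzyme negative control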
# bIAP inhibitor: intestinal alkaline phosphatase (bovine) inhibition; inhibition, % at 20 µM; 190,000 tested, under 10 active; purified bovine IAP, CDP-star luminescence, 30 min;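 active = over 50% inhibition of intestinal alkaline phosphatase at 20 µM in the single-dose screen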
#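 Assay system: bovine IAP enzyme; medium: DEA buffer 100 mM, pH 9.8, with MgCl2 1.0 mM, ZnCl2 0.02 mM; doses: 20 µM single dose; incubation: enzyme reaction for 30 min at room temperature; detection: CDP-star luminescence signal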
# bIAP act: intestinal alkaline phosphatase (bovine) activation. purified bovine IAP, CDP-star luminescence, 30 min; active compounds read high; fold of DMSO-control signal, blank-subtracted. activation factor at 20 µM. 200,000 compounds, 0.17% hits. AID 1016;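 active = activation factor of 2 or more at 20 µM, a signal rise over negative controls twice the positive control's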
# hIAP inh: blocks human intestinal alkaline phosphatase | P09923 | purified IAP, CDP-Star luminescence, 30 min | inhibition, % at 10 µM | 330,000 compounds, 0.12% hits | AID 2544;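 active = inhibition reaching a set limit with compound at 10 µM in the primary screen, cut at about 35% in these data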;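 also: plate controls were DMSO wells with enzyme for no effect and no-enzyme buffer wells for full effect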
# Starred values were filed as active, the others as inactive; i = inactive; nt = no result shown.
SMILES,hIAP act,mIAP inh,mIAP activ,bIAP inhibitor,bIAP act,hIAP inh
CCOc1ccc(-c2n[nH]c(C)c2Oc2ccccc2OC)c(O)c1,0.96,-12,1.1,-58,1.6,4
O=C(CNC(=O)c1ccccc1)N=Nc1c(O)[nH]c2ccc(Br)cc12,1.6,2,0.98,nt,nt,-58
CC(=O)N1CC(C)Oc2ccc(S(=O)(=O)NC(CC(=O)O)c3cc(C)ccc3C)cc21 (configuration not stated),1.2,-1,1,nt,nt,-16
O=c1cc(-c2ccccc2)oc2cc(O)c(O)c(O)c12,1.2,5,0.95,nt,nt,-22
COc1ccc(OC)c(C(=O)NC(CC(N)=O)c2ccc(NCc3ccccn3)c([N+](=O)[O-])c2)c1 (configuration not stated),0.74,2,0.98,nt,nt,26
COC(=O)Cc1ccc(NC(=S)NCCSc2ccc(C)cc2)cc1,0.99,-69,1.7,18,0.8,1
CCCCNC(=S)Nc1ccc(Oc2ccccc2)cc1,1.1,-135,2.3*,23,0.8,-10
O=C(NC1CCCC1)c1ccc(COc2ccccc2Br)o1,0.88,-10,1.1,nt,nt,12
CCCCCCCCCCSc1n[nH]c(NC(C)=O)n1,1.1,-114,2.1*,-234,3.3*,-8
CCOc1cc(/C=C2\CCC/C(=C\c3cc(Cl)c(O)c(OCC)c3)C2=O)cc(Cl)c1O,0.79,44*,0.56,nt,0.3,21
O=C(COC(=O)/C=C/c1ccc(OC(F)F)cc1)Nc1ccc2[nH]c(=O)[nH]c2c1,1.2,18,0.81,nt,nt,-22
CC1OC(Oc2c(-c3cc(O)c(O)c(O)c3)oc3cc(O)cc(O)c3c2=O)C(O)C(O)C1O (configuration not stated),1.1,14,0.86,nt,nt,-11
C=CCOc1ccc(/C=N/NC(=O)CC(=O)NC2CCCCC2)cc1,0.95,6,0.94,nt,nt,5
C[C@@H]1CN([C@@H](C)CO)C(=O)c2cc(NC(=O)Nc3ccccc3)ccc2O[C@H]1CN(C)C(=O)Nc1cccc2ccccc12,1.1,-167,2.7*,nt,nt,-12
CN=C1N(C)C[C@@H]2[C@@H]3C(=O)N(C)C(=O)[C@@H]3[C@](Cc3ccccc3)(C(=O)OC)N12,nt,0,0.99,nt,nt,nt
O=C(Nc1ccccc1)Nc1cccc2ccccc12,1,-189,2.9*,nt,nt,-2
O=C(CN1C(=O)c2ccccc2S1(=O)=O)c1ccc(F)c(F)c1,0.98,2,0.98,nt,nt,2
NNC(=S)Nc1ccc(S(=O)(=O)N2CCOCC2)cc1,0.99,7,0.93,nt,nt,1
O=C(Nc1cccc(-c2cccc(F)c2)c1)C1CCN(Cc2ccc(CO)o2)CC1,1,-107,2.1*,nt,nt,-2
Cc1ccc(N(CC(O)CN2C(=O)NC(C)(C)C2=O)S(=O)(=O)c2ccc(C)cc2)cc1 (configuration not stated),0.93,-4,1,nt,nt,7
CCCCN1CC(=O)N2[C@H](c3ccc(Cl)cc3)[C@@H]3C(=O)N(CC)C(=O)[C@@H]3[C@]2(Cc2ccccc2)C1=O,0.89,2,0.98,nt,nt,12
CCc1ccc(NC(=O)Nc2cccc(OC)c2)cc1,1,-151,2.5*,6,0.9,-2
CC(C)(C)c1ccc(OCCNC(=S)Nc2ccccc2)cc1,0.98,-136,2.4*,8,0.9,2
O=C(O)c1ccc(CS(=O)c2cccc(C(F)(F)F)c2)o1 (configuration not stated),0.73,0,1,-224,3.2*,26
Cc1nn(C)cc1/C=N\NC(=O)c1ccc2c(c1)c(C)c(C)n2Cc1ccccc1,1.2,-130,2.3*,i,8.3*,-20
SMILES,hIAP act,mIAP inh,mIAP activ,bIAP inhibitor,bIAP act,hIAP inh
Cc1cccc(C(C)C)c1NC(=O)COC(=O)Cc1ccsc1,0.88,1,0.99,-307,4.1*,12
COC(=O)c1sccc1NC(=O)Nc1cccc([N+](=O)[O-])c1,1.1,66*,0.34,nt,nt,-5
CCOc1cc(/C=C2/N=C(C)C(C(=O)OC)=C2O)ccc1O,0.83,42*,0.58,nt,0.4,17
O=C1/C(=C\c2ccco2)SC(=S)N1Cc1ccccc1,1.1,57*,0.43,10,0.9,-7
C/C(=N\NC(=O)C1CCCC1)c1ccc(Cl)c(Cl)c1,1.4,63*,0.37,nt,nt,-40
N#Cc1ccccc1OCC(=O)OCC(=O)NC1CCCC1,1.1,-7,1.1,nt,nt,-8
CN(CC(=O)Nc1ccccc1Cl)C(=O)Cn1cc(C(F)(F)F)ccc1=O,1.2,0,1,nt,nt,-21
COc1ccc(NC(=O)N(C)C[C@H]2Oc3ccc(NC(=O)Nc4ccc(C(F)(F)F)cc4)cc3C(=O)N([C@H](C)CO)C[C@@H]2C)cc1,0.87,-110,2.1*,nt,nt,13
COc1cc(/C=C2/SC(=S)N(Cc3ccccc3)C2=O)ccc1O,0.96,28,0.72,nt,nt,4
COC(=O)c1ccc(NC(=S)NCCc2ccccc2C)cc1,0.95,-100,2*,5,0.9,5
Cc1ccc(S(=O)(=O)N(C)C)cc1NC(=O)Nc1ccccc1F,1.4,-58,1.6,nt,nt,-43
C/C(=N\Nc1cccc2cccnc12)c1ccccn1,2.1*,10,0.9,-17,1.2,-106
COc1cccc(NC2=NC3(CCCCC3)N=C(N)N2)c1,1,-54,1.5,-332,4.3*,-2
CCOCCc1nnc(NC(=O)CCC2CCCCC2)s1,1.1,-1,1,nt,nt,-11
COc1ccc(NC(=O)Nc2ccc(Br)c(C)c2)cc1,1.2,-106,2.1*,0,1,-20
Cc1ccc(C(=O)N2CCCC(Nc3ccc(F)cc3)C2)cc1C (configuration not stated),0.76,-12,1.1,nt,nt,24
O=C(N/N=C/C=C/c1ccccc1)c1n[nH]c2c1CCC2,2.1*,-7,1.1,-39,1.4,-108
C[C@@H](NC(=O)c1nc[nH]c1C(=O)N[C@H](C)c1ccccc1)c1ccccc1,1.2,2,0.98,nt,nt,-20
O=C(Nc1ccc2c(c1)CCC2)Nc1ccccc1F,1.2,-102,2*,nt,nt,-18
